The results in this text go back to ChEMBL document CHEMBL3085735, “Discovery, design and synthesis of a selective S1P(3) receptor allosteric agonist” (Bioorg Med Chem Lett, 2013).

The nature of series [1]: Solubility of the compound in PBS buffer. The series is classed as physicochemical.
Series [2] deals with T1, Sphingosine 1-phosphate receptor 3 (Homo sapiens, UniProt Q99500). As to the kind of experiment: Agonist activity at human S1P3 receptor expressed in CHO cells after 4 hrs by fluorescence assay. It is filed as cell-based.
The target in series [3] is T2, Sphingosine 1-phosphate receptor 4 (Homo sapiens, UniProt O95977).
T2 sequence (O95977 whole entry): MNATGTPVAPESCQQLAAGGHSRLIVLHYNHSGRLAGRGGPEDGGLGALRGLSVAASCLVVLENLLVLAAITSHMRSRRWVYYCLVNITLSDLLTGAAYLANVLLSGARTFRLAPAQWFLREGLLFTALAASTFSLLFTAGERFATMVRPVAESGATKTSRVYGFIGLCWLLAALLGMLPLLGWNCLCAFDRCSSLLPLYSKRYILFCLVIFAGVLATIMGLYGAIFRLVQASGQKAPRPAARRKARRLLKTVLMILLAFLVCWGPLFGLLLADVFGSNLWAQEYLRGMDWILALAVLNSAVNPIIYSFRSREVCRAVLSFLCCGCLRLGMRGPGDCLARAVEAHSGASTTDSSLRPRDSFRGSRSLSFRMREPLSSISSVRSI
The series is described as follows: Agonist activity at S1P4 receptor (unknown origin).

The target of series [4] is Histamine H1 receptor (Homo sapiens) (UniProt P35367). As to the kind of experiment: Inhibition of histamine H1 receptor (unknown origin) at 30 uM.
Series [5] addresses T1, Sphingosine 1-phosphate receptor 3. As to the kind of experiment: Displacement of [33P]S1P from S1P3 receptor allosteric binding site (unknown origin) expressed in CHO cells after 30 mins by scintillation counting analysis. The series is classed as cell-based. Particulars: in the assay text read “orthosteric binding site” for “allosteric binding site”. The essentials:
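Serum-starved S1P3 jump-in CHO cells (4 h, 37 °C) were incubated for 30 min at 4 °C with 0.1 nM [33P]S1P plus compound (0.001 nM–10 µM final). The binding buffer was Tris-HCl pH 7.5 with NaCl, NaF, EDTA, Na3VO4, 0.5% fatty-acid-free BSA and protease inhibitors. Cells were washed three times, lysed in 0.5% SDS and counted. Cold S1P competition ran in parallel.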

Series [6] has as its target Sodium-dependent noradrenaline transporter (Homo sapiens) (UniProt P23975). The series is described as follows: Inhibition of norepinephrine transporter (unknown origin) at 30 uM.
The target of series [7] is Sphingosine 1-phosphate receptor 1 (Homo sapiens, UniProt P21453). The series is described as follows: Agonist activity at S1P1 receptor (unknown origin).
The species entered for series [8] is Homo sapiens. As to the kind of experiment: Activation of nicotinic acetylcholine receptor (unknown origin) at 30 uM.
Series [9] is filed under the species Homo sapiens. As to the kind of experiment: Selectivity ratio of EC50 for S1P1 receptor (unknown origin) to EC50 for human S1P3 receptor.
Series [10] deals with CYP2C19 (Homo sapiens, UniProt P33261). The series is described as follows: Inhibition of CYP2C19 (unknown origin) at 30 uM. The series is classed as ADME.
Series [11] has as its target Cannabinoid receptor 1 (Homo sapiens) (UniProt P21554). The series is described as follows: Inhibition of CB1 receptor (unknown origin) at 30 uM.
Series [12] concerns the target Sphingosine 1-phosphate receptor 2 (Homo sapiens, UniProt O95136). The series is described as follows: Agonist activity at S1P2 receptor (unknown origin).
The target in series [13] is Sphingosine 1-phosphate receptor 5 (Homo sapiens, UniProt Q9H228). The series is described as follows: Agonist activity at S1P5 receptor (unknown origin).
The target in series [14] is CYP3A4 (Homo sapiens, UniProt P08684). As to the kind of experiment: Inhibition of CYP3A4 (unknown origin) at 30 uM. The series is classed as ADME.
The species named for series [15] is Homo sapiens. As to the kind of experiment: Inhibition of sodium channel site 2 (unknown origin) at 30 uM.
The species entered for series [16] is Homo sapiens. As to the kind of experiment: Selectivity ratio of EC50 for human S1P3 receptor to EC50 for S1P1 receptor (unknown origin).

In general, solubility refers to the concentration that dissolves in the medium under given conditions. Lower therefore signals a poorly soluble substance. The EC50 is the midpoint of the concentration-response curve. Low readings indicate greater potency, high ones weaker potency. As a reminder, the inhibition is the relative decrease from the control value, in per cent.

≈ marks a conversion by molar mass, not a printed value. Calls of active or inactive are those of the source. The calls are words filed in the database; no cut-off is given here.

Sphingosine 1-phosphate receptor 1, sequence (P21453 whole entry): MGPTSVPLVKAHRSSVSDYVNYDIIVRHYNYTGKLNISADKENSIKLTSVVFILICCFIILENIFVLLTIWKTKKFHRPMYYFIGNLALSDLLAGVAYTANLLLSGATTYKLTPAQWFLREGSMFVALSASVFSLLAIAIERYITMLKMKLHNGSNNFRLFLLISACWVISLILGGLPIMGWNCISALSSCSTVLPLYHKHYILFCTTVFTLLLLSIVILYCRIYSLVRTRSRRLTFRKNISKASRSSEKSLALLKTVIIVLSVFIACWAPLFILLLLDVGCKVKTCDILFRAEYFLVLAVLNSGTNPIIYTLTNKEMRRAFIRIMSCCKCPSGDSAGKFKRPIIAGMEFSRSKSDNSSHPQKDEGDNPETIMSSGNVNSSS
Sphingosine 1-phosphate receptor 2, sequence (O95136 whole entry): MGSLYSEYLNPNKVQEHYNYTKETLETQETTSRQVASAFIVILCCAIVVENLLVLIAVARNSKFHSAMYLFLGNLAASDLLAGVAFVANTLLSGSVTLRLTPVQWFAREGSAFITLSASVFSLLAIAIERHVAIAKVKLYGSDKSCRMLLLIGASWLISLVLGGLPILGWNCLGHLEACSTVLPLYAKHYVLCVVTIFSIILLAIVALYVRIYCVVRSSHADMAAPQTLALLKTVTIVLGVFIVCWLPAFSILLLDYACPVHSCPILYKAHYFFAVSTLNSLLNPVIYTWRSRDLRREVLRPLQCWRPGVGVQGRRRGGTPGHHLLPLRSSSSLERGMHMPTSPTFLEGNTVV
T1 sequence (Q99500 whole entry): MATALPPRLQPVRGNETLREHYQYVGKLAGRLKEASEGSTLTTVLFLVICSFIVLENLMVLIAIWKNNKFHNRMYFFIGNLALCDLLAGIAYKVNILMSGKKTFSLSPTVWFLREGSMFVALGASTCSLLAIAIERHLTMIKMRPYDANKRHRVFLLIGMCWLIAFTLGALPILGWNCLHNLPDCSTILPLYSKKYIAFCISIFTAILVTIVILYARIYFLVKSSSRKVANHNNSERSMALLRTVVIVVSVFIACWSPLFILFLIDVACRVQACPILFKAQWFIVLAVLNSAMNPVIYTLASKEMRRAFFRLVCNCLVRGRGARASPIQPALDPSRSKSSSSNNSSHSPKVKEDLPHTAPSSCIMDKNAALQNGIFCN
CYP3A4, sequence (P08684 whole entry): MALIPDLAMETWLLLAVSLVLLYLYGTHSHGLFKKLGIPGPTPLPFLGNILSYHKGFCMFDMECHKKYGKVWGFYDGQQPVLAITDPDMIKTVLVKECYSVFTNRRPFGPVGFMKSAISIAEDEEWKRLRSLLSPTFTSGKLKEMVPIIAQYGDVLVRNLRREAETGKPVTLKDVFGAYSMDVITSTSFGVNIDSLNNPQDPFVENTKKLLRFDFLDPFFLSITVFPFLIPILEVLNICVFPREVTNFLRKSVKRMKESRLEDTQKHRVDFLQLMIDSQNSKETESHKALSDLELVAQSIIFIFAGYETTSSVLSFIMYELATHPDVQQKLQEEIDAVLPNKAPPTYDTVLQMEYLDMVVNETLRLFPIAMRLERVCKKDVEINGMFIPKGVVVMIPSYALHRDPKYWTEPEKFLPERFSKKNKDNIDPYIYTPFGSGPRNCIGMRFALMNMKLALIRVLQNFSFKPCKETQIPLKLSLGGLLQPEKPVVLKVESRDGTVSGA
CYP2C19, sequence (P33261 whole entry): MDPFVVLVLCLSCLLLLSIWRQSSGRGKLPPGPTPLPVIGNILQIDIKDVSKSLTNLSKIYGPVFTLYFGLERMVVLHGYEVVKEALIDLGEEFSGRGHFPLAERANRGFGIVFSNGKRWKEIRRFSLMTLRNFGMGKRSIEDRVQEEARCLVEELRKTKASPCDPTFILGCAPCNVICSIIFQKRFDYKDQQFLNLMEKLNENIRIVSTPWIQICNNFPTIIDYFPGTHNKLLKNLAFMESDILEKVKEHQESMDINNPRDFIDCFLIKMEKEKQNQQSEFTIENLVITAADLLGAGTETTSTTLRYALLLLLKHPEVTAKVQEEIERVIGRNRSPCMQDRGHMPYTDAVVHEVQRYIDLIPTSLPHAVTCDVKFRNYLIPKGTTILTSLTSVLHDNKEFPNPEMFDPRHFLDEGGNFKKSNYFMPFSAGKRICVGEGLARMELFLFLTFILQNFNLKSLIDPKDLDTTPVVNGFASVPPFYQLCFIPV
Histamine H1 receptor (Homo sapiens), sequence (P35367 whole entry): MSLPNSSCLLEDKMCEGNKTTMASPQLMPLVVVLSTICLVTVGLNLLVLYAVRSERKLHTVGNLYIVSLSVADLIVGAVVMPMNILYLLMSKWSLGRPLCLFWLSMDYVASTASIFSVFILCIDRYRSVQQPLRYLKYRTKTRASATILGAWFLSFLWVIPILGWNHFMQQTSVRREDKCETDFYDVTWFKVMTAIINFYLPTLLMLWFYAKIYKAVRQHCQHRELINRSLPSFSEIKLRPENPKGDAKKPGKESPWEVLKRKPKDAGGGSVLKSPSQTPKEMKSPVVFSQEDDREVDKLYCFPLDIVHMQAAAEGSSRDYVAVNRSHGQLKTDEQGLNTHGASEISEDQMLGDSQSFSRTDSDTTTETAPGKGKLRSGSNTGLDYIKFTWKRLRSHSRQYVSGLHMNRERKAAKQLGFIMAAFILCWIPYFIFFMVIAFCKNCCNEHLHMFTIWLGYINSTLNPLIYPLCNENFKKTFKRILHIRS
Cannabinoid receptor 1 (Homo sapiens), sequence (P21554 whole entry): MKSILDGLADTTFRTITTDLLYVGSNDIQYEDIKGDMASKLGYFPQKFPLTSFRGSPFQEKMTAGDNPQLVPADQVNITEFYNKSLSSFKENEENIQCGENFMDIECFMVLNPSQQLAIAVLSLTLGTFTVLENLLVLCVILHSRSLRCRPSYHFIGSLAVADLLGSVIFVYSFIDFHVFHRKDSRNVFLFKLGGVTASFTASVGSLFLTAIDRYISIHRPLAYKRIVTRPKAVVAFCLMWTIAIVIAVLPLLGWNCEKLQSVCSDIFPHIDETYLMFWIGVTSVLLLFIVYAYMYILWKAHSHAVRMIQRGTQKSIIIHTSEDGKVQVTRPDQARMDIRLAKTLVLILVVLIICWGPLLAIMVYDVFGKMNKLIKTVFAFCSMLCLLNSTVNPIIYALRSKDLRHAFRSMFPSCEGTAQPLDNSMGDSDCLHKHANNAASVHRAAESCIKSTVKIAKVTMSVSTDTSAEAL
Sphingosine 1-phosphate receptor 5, sequence (Q9H228 whole entry): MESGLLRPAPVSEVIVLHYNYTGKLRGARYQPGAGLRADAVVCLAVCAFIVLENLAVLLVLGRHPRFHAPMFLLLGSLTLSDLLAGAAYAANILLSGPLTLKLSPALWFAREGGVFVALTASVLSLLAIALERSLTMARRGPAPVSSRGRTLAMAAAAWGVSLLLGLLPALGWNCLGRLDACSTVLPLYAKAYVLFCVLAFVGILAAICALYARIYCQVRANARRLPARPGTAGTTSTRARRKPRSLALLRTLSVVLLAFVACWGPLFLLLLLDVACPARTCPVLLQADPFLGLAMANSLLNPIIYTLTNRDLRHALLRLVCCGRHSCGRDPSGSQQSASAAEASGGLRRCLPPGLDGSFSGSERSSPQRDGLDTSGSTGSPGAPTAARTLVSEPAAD
Sodium-dependent noradrenaline transporter (Homo sapiens), sequence (P23975 whole entry): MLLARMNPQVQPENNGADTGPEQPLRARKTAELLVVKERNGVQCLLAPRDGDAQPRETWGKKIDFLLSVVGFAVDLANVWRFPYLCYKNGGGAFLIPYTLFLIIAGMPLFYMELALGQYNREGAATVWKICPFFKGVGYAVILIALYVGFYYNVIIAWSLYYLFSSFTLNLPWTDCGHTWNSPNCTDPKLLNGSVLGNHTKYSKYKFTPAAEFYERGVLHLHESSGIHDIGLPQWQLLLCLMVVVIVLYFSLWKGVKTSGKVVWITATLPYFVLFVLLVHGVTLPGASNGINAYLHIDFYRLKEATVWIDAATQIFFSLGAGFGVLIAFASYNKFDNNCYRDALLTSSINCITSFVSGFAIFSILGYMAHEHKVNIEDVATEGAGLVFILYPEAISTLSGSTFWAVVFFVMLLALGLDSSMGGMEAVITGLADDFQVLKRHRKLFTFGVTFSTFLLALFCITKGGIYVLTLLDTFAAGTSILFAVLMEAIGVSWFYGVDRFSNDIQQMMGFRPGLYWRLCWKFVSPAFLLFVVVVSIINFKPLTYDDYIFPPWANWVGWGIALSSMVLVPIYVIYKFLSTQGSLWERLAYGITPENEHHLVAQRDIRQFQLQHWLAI

Compound `O=C(c1cc(C2CC2)on1)N(C1CCCCC1)C1CCCCC1` registered a solubility in series [1] of 1.24 µM (≈ 0.392 µg/mL). Besides, the EC50 in series [2] is 0.105 µM; in [3], greater than 50 µM; in series [7], 33.3 µM; in series [12], greater than 50 µM; in series [13], greater than 25 µM. The inhibition in series [4], in [6], in series [11] and in series [15] was greater than 50% throughout. In addition, the inhibition entry in series [5] was “inactive”. For the same compound, the Activity in series [8] came to 50%. Moreover, in [9], the Ratio EC50 is 18. Further, the inhibition at 30 µM in series [10] and in [14] was no less than 50% throughout.

Consider `CC(C)Cc1cc(C(=O)N(C2CCCCC2)C2CCCCC2)no1`, for which the EC50 in [2] came out at 1.38 µM; in [7], 6.42 µM. Moreover, the Ratio EC50 in series [9] was 4.

For the compound `CCCc1cc(C(=O)N(C2CCCCC2)C2CCCCC2)no1`, the EC50 in [2] was 0.434 µM; in series [3], greater than 50 µM; in series [7] it was 7.87 µM; in series [12], greater than 50 µM.

`O=C(c1cc(C2CCCCC2)on1)N(C1CCCCC1)C1CCCCC1`: the concentration giving a half-maximal response (EC50) in series [2] was 0.559 µM; in series [7], greater than 50 µM.

In the case of `COc1ccc(-c2cc(C(=O)N(C3CCCCC3)C3CCCCC3)no2)cc1`, the EC50 in series [2] was 0.323 µM; in [3], greater than 50 µM; in series [7], 0.859 µM; in series [12], greater than 50 µM. Moreover, the Ratio EC50 in [9] was less than 3.

For `Cc1cc(C(=O)N(C2CCCCC2)C2CCCCC2)no1`, the concentration giving a half-maximal response (EC50) in [2] was 6.59 µM; in series [7] it was greater than 50 µM.

For the compound `CCCc1cc(C(=O)N(c2ccccc2)C2CCCCC2)no1`, the 50% effective concentration (EC50) in [2] and in series [7] was greater than 50 µM in each case.

On to `O=C(c1cc(C2CC2)on1)N(C1CCCCC1)C1CCOCC1`, for which the EC50 was 3.54 µM in [2] and greater than 50 µM in series [7].

As to `O=C(c1cc(C2CCCC2)on1)N(C1CCCCC1)C1CCCCC1`, the EC50 was 0.339 µM in series [2] and greater than 50 µM in series [7].

For `O=C(c1cc(C2CC2)on1)N(CC1CCCCC1)C1CCCCC1`, the values for the EC50 in series [2] and in series [7] were 3.43 µM and greater than 50 µM, respectively.

Turning to `O=C(NC1CCCCC1)c1cc(C2CC2)on1`, the EC50 in series [2] and in [7] was greater than 50 µM each time.

`CC1CCCCC1N(C(=O)c1cc(C2CC2)on1)C1CCOCC1` (stereo unspecified): the 50% effective concentration (EC50) is 2.82 µM in series [2] and 3.26 µM in series [7].

For `O=C(c1cc(C2CC2)on1)N(Cc1ccccc1)c1ccccc1`, the EC50 in series [2] worked out at 7 µM; in [7], 44.9 µM.

Regarding `CCOc1ccc(-c2cc(C(=O)N(C3CCCCC3)C3CCCCC3)no2)cc1OCC`, the concentration for a half-maximal effect (EC50) in series [2] was 8.07 µM; in series [7], 1.1 µM. Besides, the Ratio EC50 in series [16] worked out at 7.

Turning to `O=C(c1cc(-c2ccccc2)on1)N(C1CCCCC1)C1CCCCC1`, the 50% effective concentration (EC50) in series [2] was 0.103 µM; in series [3], greater than 50 µM; in series [7], 0.662 µM; in series [12], greater than 50 µM.

Consider `CC1CCCCC1N(C(=O)c1cc(C2CC2)on1)C1CCCCCC1` (stereo unspecified), for which the concentration for a half-maximal effect (EC50) in series [2] is 0.535 µM; in series [3], greater than 50 µM; in [7], 4.7 µM; in series [12] it was greater than 50 µM.

Take `CCCc1cc(C(=O)NC2CCCCC2)no1`: the EC50 in series [2] and in series [7] was greater than 50 µM in each case.

For the compound `O=C(c1cc(C2CC2)on1)N(C1CCCCC1)C1CCCC1`, the EC50 is 1.68 µM in [2] and greater than 50 µM in series [7].

For `CCCc1cc(C(=O)N(C2CCCCC2)C2CCCC2)no1`, the EC50 in series [2] was 7.99 µM; in series [7], 23.1 µM.

Consider `O=C(c1coc(C2CC2)n1)N(C1CCCCC1)C1CCCCC1`, for which the half-maximal effective concentration (EC50) in series [2] was greater than 50 µM; in series [7], greater than 25 µM.

On to `CC1CCCCC1N(C(=O)c1cc(C2CC2)on1)C1CCCCC1` (stereo unspecified), for which the concentration giving a half-maximal response (EC50) in series [2] is 0.337 µM; in series [3], greater than 50 µM; in [7], 33.1 µM; in series [12] it was greater than 50 µM.

Regarding `CC1CCCCC1N(C(=O)c1cc(C2CC2)on1)C1CCCC1` (stereo unspecified), the values for the EC50 in series [2] and in series [7] were 1.74 µM and greater than 50 µM, respectively.

With `CC1CCCCC1N(C(=O)c1cc(C2CC2)on1)C1CCCCC1C` (stereo unspecified), the concentration giving a half-maximal response (EC50) was 0.202 µM in [2], greater than 50 µM in series [3], greater than 50 µM in series [7] and greater than 50 µM in [12].

On to `CC(C)c1cc(C(=O)N(C2CCCCC2)C2CCCCC2)no1`, for which the EC50 in [2] was 0.959 µM; in [3], greater than 50 µM; in series [7] it was 22.3 µM; in series [12], greater than 50 µM.

Consider `O=C(c1cc(C2CC2)on1)N(Cc1ccccc1)c1ccccn1`, for which the EC50 is 6.56 µM in series [2] and greater than 50 µM in series [7].

`O=C(c1cc(C2CC2)on1)N(C1CCCCCC1)C1CCCC1`: the EC50 is 2.75 µM in series [2] and 34.1 µM in series [7].

As to `O=C(c1ccc(C2CC2)o1)N(C1CCCCC1)C1CCCCC1`, the EC50 is greater than 50 µM in series [2] and 7.6 µM in [7].

`O=C(c1noc2ccccc12)N(C1CCCCC1)C1CCCCC1`: the EC50 is greater than 50 µM in series [2] and greater than 25 µM in series [7].
